Source: ChEMBL document CHEMBL1147044, “Design of helical, oligomeric HIV-1 fusion inhibitor peptides with potent activity against enfuvirtide-resistant virus” (Proc Natl Acad Sci U S A, 2007)

Legend:
[1] = Clearance in cynomolgus monkey at 1 to 2 mg/kg, iv; type: ADME, organism-based, Macaca fascicularis; design: dose 1-2 mg/kg, route intravenous; conditions: in vivo
In short: (§1)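 Male cynomolgus monkeys received a single i.v. dose of about 1–2 mg/kg in isotonic phosphate-mannitol vehicle, given as cassettes (typically n ≤ 8). Plasma was protein-precipitated with 0.5% formic acid in acetonitrile and peptide measured by reversed-phase HPLC. Parameters were fitted with mono- or biexponential models.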

[2] = Half life in cynomolgus monkey at 1 to 2 mg/kg, iv; type: ADME, organism-based, Macaca fascicularis; design: dose 1-2 mg/kg, route intravenous; conditions: in vivo; in short: as §1
[3] = test system: Human immunodeficiency virus 1; assay: Antiviral activity against HIV1 3B infected in human PBMCs by reverse transcriptase assay; type: functional, organism-based; conditions: Human immunodeficiency virus 1, 3B
In short: (§2)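 CD8-depleted activated PBMC targets infected at high MOI by spinoculation; infected cells incubated with uninfected targets at 2 × 10⁵ cells per well with serially diluted peptide for 9 days. Fresh compound added and samples taken every 2–3 days. Replication read by reverse transcriptase assay; IC50 from reduction in RT signal relative to infected untreated wells.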

[4] = test system: Human immunodeficiency virus 1; assay: Antiviral activity against HIV1 098 isolate infected in human PBMCs by reverse transcriptase assay; type: functional, organism-based; in short: as §2
[5] = test system: Human immunodeficiency virus 1; assay: Antiviral activity against HIV1 098-T20 isolate infected in human PBMCs by reverse transcriptase assay; type: functional, organism-based; in short: as §2
[6] = test system: Human immunodeficiency virus 1; assay: Antiviral activity against HIV1 098-T1249 isolate infected in human PBMCs by reverse transcriptase assay; type: functional, organism-based; in short: as §2
[7] = test system: Human immunodeficiency virus 1; assay: Antiviral activity against HIV1 098-T651 isolate infected in human PBMCs by reverse transcriptase assay; type: functional, organism-based; in short: as §2
[8] = test system: Human immunodeficiency virus 1; assay: Binding affinity to HIV1 gp41 heptad repeat 1 region assessed as thermal stability of HR1/HR2 peptide bundle complex at 1 uM in presence of 8M urea

Substance: H-TTWEAWDRAIAEYAARIEALIRAAQEQQEKLEAVLREL-OH
- clearance [1]: 0.0667 mL/min/kg
- half-life [2]: 28.6 h
- IC50 [3]: 0.022 µg/mL
- IC50 [4]: 0.049 µg/mL
- IC50 [5]: 0.093 µg/mL
- IC50 [6]: 0.046 µg/mL
- IC50 [7]: 0.242 µg/mL
- Tm [8]: 85 °C

Substance: H-TTWEAWDRAIAEYAARIEALIRALQELQEKNEAALREL-OH
- clearance [1]: 0.133 mL/min/kg
- half-life [2]: 8.6 h
- IC50 [3]: 0.03 µg/mL
- IC50 [4]: 0.054 µg/mL
- IC50 [5]: 0.084 µg/mL
- IC50 [6]: 0.147 µg/mL
- IC50 [7]: 0.242 µg/mL
- Tm [8]: 82 °C

Substance: H-TTWEAWDRAIAEYAARIEALIRALQEQQEKNEAILREL-OH
- clearance [1]: 0.2 mL/min/kg
- half-life [2]: 12.4 h
- IC50 [3]: 0.019 µg/mL
- IC50 [4]: 0.043 µg/mL
- IC50 [5]: 0.079 µg/mL
- IC50 [6]: 0.038 µg/mL
- IC50 [7]: 0.196 µg/mL
- Tm [8]: 85 °C

Substance: H-TTWEAWDRAIAEYAARIEALIRASQEQQEKNEAELREL-OH
- clearance [1]: 1.43 mL/min/kg
- half-life [2]: 1.2 h
- IC50 [3]: 0.006 µg/mL
- IC50 [4]: 0.013 µg/mL
- IC50 [5]: 0.022 µg/mL
- IC50 [6]: 0.072 µg/mL
- IC50 [7]: 1.31 µg/mL
- Tm [8]: 78 °C

Substance: enfuvirtide
- clearance [1]: 0.667 mL/min/kg
- half-life [2]: 8.8 h
- IC50 [3]: 0.006 µg/mL
- IC50 [4]: 0.05 µg/mL
- IC50 [5]: 0.526 µg/mL
- IC50 [6]: 55 µg/mL
- IC50 [7]: 47.8 µg/mL
- Tm [8]: < 5 °C
